The target of assay [1] is Mitogen-activated protein kinase 10 (Homo sapiens) (UniProt P53779). As to the kind of experiment: Inhibition of JNK3 at 1 uM. Put shortly: (§1)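 Single-concentration screen on the Ambit KINOMEscan platform, run against a panel of 250–400 kinases. Per-kinase inhibition was also summarized as S(90), the fraction of kinases inhibited by more than 90%.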
For assay [2], the target named is T1, Mitogen-activated protein kinase kinase kinase kinase 3 (Homo sapiens) (UniProt Q8IVH8).
T1 sequence (whole entry): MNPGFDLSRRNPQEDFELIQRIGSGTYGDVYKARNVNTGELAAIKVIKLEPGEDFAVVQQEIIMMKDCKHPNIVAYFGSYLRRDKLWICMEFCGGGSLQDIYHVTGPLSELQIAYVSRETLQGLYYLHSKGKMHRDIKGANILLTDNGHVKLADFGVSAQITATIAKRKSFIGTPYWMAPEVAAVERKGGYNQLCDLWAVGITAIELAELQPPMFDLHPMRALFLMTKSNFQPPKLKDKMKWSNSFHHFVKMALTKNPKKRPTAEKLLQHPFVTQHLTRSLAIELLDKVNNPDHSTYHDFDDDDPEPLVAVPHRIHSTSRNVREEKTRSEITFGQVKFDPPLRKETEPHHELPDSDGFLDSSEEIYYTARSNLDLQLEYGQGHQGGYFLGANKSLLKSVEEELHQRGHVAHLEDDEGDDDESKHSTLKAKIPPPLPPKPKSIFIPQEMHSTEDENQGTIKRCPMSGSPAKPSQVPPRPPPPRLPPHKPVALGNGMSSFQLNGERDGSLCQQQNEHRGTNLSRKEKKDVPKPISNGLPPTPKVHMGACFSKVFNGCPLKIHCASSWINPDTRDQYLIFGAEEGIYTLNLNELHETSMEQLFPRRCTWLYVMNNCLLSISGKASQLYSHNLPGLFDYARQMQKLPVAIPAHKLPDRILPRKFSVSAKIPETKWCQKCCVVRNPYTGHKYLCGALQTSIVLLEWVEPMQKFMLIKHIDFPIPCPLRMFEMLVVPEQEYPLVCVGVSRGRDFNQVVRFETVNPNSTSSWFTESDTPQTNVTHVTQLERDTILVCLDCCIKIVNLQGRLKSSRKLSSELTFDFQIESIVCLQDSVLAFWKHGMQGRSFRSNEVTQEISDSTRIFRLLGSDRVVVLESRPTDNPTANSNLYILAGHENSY
In words: Inhibition of MAP4K3 at 1 uM. Put shortly: as §1

Assay [3] deals with Hepatocyte growth factor receptor (Homo sapiens) (UniProt P08581). In words: Inhibition of MET at 1 uM. The procedure, abridged: as §1
Assay [4] has as its target Serine/threonine-protein kinase PAK 3 (Homo sapiens) (UniProt O75914). In words: Inhibition of PAK3 at 1 uM.
Assay [5] has as its target Protein kinase C delta type (Homo sapiens) (UniProt Q05655). In words: Inhibition of PRKCD at 1 uM.
Assay [6] addresses Tyrosine-protein kinase Yes (Homo sapiens) (UniProt P07947). In words: Inhibition of YES at 1 uM.
For assay [7], the system named is Tyrosine-protein kinase ABL1 (Homo sapiens), P00519 [H396P]. In words: Inhibition of ABL1 H396P mutant at 1 uM. The procedure, abridged: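 Ambit KINOMEscan screen at a single concentration across a 250–400 kinase panel, recorded as percent inhibition. Selectivity was expressed as S(90), the fraction of kinases inhibited >90%.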
Assay [8] deals with Casein kinase I isoform gamma-3 (Homo sapiens) (UniProt Q9Y6M4). As to the kind of experiment: Inhibition of CSNK1G3 at 1 uM. Put shortly: (§2)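 Single-concentration screen using Ambit Bioscience KINOMEscan technology across a panel of 250–400 kinases. Per-kinase inhibition from this screen was summarized as S(90), the fraction of kinases inhibited by more than 90%.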
Assay [9] has as its target Ephrin type-A receptor 2 (Homo sapiens) (UniProt P29317). As to the kind of experiment: Inhibition of EPHA2 at 1 uM. The procedure, abridged: as §2
The target in assay [10] is Misshapen-like kinase 1 (Homo sapiens) (UniProt Q8N4C8). As to the kind of experiment: Inhibition of MINK at 1 uM.
Chain of Misshapen-like kinase 1 (Homo sapiens) (Q8N4C8 whole entry, looked up, canonical isoform): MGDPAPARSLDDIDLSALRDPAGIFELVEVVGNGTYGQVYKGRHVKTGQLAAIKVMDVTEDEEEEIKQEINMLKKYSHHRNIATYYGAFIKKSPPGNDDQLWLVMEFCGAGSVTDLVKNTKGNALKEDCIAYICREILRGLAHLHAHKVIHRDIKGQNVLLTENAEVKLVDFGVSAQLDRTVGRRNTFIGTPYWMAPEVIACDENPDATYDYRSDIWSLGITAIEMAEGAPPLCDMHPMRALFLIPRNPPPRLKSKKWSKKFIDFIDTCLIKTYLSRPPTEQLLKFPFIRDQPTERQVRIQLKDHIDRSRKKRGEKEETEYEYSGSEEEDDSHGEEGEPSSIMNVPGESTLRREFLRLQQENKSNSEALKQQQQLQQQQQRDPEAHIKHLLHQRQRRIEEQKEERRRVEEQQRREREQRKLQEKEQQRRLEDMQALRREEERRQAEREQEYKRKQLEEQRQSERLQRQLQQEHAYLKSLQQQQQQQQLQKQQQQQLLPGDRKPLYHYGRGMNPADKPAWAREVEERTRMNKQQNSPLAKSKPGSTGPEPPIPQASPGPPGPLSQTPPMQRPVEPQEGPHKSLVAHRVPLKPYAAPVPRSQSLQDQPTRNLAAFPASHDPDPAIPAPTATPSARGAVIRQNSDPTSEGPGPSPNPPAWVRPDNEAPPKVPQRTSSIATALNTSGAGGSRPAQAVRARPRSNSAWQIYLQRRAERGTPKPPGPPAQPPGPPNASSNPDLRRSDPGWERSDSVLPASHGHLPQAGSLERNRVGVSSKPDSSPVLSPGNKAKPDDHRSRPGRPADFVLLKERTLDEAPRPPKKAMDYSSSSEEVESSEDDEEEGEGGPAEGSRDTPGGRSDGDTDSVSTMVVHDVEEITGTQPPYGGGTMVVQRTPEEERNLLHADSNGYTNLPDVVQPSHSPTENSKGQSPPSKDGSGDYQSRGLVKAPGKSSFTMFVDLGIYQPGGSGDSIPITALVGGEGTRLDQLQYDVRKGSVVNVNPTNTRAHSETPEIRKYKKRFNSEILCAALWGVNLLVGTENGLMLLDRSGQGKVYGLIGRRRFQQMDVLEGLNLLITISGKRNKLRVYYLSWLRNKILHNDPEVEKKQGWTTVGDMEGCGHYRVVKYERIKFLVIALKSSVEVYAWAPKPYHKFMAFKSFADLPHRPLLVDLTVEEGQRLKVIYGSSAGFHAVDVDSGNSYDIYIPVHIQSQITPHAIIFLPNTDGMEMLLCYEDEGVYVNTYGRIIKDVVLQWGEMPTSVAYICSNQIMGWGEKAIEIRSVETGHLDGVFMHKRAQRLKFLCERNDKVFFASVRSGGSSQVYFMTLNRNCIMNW
For assay [11], the system named is Phosphatidylinositol 4,5-bisphosphate 3-kinase catalytic subunit alpha isoform (Homo sapiens), P42336 [H1047Y]. In words: Inhibition of PIK3CA H1047Y mutant at 1 uM.
Chain of Phosphatidylinositol 4,5-bisphosphate 3-kinase catalytic subunit alpha isoform (Homo sapiens), P42336 [H1047Y] (P42336 whole entry H1047Y, canonical isoform): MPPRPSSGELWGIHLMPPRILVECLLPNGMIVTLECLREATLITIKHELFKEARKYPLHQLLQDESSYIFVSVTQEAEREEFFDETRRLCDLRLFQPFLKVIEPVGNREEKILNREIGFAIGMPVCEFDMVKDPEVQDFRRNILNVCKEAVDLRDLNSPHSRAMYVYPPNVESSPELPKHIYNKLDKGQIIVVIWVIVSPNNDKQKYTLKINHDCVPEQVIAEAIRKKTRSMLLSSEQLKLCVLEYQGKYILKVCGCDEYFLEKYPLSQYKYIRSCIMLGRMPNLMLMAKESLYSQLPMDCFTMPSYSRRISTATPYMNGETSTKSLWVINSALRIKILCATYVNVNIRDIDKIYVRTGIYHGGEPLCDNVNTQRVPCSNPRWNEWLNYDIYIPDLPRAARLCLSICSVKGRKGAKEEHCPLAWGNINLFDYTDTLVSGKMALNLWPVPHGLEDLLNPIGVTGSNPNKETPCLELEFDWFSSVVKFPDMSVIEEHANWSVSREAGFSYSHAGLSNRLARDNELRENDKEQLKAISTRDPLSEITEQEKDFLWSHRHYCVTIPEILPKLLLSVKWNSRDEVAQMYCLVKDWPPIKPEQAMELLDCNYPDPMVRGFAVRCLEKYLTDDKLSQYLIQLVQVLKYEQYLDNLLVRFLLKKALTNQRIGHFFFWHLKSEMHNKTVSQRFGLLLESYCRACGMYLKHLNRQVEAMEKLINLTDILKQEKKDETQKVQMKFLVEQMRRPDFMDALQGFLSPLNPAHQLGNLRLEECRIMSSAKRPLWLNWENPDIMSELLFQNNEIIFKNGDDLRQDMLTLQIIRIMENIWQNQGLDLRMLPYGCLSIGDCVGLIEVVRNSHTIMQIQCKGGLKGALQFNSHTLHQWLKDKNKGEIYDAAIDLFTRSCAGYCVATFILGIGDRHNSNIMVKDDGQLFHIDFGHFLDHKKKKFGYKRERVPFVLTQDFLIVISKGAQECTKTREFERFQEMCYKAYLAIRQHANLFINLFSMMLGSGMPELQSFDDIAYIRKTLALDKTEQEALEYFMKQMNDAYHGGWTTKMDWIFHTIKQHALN
Assay [12] has as its target T2, Serine/threonine-protein kinase D1 (Homo sapiens) (UniProt Q15139).
T2 sequence (whole entry): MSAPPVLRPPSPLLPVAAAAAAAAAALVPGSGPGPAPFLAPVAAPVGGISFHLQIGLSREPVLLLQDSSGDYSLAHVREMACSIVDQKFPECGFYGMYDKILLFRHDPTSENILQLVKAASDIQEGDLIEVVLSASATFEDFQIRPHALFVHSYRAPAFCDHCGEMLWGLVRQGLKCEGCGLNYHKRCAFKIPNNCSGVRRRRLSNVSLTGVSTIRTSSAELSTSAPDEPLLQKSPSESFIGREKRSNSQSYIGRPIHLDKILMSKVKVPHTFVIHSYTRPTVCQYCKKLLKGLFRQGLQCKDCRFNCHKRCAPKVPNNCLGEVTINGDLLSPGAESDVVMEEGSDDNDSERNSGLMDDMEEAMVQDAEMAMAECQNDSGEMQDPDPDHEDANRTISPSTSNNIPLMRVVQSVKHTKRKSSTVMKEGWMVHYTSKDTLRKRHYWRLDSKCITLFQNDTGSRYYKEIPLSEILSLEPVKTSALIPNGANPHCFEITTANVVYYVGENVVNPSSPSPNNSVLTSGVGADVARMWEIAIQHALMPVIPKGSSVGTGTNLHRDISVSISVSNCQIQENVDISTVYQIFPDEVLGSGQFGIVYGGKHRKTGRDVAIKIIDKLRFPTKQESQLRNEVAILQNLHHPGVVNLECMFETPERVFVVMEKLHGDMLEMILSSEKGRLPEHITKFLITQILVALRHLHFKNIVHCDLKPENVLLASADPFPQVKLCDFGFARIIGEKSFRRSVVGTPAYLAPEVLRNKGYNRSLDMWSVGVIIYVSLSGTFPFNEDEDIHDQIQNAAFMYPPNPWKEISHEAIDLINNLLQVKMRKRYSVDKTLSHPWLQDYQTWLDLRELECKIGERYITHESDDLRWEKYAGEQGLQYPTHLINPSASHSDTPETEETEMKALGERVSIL
In words: Inhibition of PRKD1 at 1 uM.

Assay [13] has as its system Proto-oncogene tyrosine-protein kinase receptor Ret (Homo sapiens), P07949 [V804M]. In words: Inhibition of RET V804M mutant at 1 uM.
For assay [14], the target named is Wee1-like protein kinase 2 (Homo sapiens) (UniProt P0C1S8). In words: Inhibition of WEE2 at 1 uM.
Chain of Wee1-like protein kinase 2 (Homo sapiens) (P0C1S8 whole entry, looked up): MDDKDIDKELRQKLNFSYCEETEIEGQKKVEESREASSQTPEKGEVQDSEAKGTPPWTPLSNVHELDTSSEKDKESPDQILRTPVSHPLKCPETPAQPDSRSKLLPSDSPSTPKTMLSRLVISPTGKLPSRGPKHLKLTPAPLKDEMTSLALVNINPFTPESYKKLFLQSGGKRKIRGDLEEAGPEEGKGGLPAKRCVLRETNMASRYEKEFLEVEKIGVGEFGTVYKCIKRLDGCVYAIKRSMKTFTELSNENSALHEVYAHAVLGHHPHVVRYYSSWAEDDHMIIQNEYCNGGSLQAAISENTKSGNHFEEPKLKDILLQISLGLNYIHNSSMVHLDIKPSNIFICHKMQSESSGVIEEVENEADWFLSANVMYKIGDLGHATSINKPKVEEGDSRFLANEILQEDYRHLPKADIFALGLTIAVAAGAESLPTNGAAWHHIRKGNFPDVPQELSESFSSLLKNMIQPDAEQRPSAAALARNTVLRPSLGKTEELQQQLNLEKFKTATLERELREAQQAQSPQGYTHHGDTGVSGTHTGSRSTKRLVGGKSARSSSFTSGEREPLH
Assay [15] has as its target Bone morphogenetic protein receptor type-1B (Homo sapiens) (UniProt O00238). As to the kind of experiment: Inhibition of BMPR1B at 1 uM.
Assay [16] concerns the target Cyclin-dependent kinase 11B (Homo sapiens) (UniProt P21127). As to the kind of experiment: Inhibition of CDC2L1 at 1 uM.
The target of assay [17] is Dual specificity tyrosine-phosphorylation-regulated kinase 1B (Homo sapiens) (UniProt Q9Y463). As to the kind of experiment: Inhibition of DYRK1B at 1 uM.
Chain of Dual specificity tyrosine-phosphorylation-regulated kinase 1B (Homo sapiens) (Q9Y463 whole entry, looked up): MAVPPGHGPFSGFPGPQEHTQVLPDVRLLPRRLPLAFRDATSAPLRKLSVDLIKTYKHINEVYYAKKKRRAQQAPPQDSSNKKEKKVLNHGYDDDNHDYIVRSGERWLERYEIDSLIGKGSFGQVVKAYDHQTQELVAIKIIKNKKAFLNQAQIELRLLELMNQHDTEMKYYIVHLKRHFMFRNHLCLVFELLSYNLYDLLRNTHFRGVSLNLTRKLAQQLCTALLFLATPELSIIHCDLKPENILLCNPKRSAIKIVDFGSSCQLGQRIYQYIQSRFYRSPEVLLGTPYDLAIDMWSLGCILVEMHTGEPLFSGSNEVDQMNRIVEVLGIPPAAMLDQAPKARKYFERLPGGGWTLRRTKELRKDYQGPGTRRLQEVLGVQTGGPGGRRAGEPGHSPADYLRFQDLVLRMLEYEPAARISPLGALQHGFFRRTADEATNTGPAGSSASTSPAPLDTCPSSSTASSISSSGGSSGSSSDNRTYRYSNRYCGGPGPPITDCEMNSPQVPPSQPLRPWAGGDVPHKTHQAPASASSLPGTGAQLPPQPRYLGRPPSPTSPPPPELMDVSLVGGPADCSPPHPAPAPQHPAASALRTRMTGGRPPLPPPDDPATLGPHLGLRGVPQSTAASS

Bounds are passed on as bounds.

Chain of Serine/threonine-protein kinase PAK 3 (Homo sapiens) (O75914 whole entry, looked up): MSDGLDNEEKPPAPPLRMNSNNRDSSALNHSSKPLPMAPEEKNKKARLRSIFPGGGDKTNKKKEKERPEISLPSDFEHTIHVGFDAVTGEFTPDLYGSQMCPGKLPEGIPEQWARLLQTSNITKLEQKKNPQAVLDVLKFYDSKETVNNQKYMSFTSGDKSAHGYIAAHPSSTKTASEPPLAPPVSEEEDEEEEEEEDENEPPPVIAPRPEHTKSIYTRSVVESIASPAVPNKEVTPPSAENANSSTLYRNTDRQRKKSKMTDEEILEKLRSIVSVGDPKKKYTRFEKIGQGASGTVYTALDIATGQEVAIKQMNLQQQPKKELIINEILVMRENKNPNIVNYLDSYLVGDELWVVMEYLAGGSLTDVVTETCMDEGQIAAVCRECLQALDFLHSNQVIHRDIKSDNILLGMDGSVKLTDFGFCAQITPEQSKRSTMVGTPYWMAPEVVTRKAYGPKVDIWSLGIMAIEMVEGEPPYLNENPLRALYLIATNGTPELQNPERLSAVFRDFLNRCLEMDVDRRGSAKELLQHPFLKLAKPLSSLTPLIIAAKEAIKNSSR
Chain of Protein kinase C delta type (Homo sapiens) (Q05655 whole entry, looked up): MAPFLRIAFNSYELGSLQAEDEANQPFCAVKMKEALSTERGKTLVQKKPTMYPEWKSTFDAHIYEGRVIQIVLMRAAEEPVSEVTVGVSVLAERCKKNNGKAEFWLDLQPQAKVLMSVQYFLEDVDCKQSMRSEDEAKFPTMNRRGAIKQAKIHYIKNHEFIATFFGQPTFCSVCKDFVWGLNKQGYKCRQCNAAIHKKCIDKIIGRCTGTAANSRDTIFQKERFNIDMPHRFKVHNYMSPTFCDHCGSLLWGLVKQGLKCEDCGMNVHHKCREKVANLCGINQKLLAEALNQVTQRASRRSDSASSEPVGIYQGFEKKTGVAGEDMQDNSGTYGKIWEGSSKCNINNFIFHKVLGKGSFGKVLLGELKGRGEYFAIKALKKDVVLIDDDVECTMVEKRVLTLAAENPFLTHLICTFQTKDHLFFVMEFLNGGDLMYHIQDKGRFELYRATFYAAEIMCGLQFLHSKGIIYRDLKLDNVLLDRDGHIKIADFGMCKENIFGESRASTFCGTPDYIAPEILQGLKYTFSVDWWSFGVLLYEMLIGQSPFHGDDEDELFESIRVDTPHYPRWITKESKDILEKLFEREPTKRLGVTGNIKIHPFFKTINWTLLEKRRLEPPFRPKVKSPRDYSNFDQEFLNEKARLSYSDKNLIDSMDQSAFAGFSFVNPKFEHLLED

As for `O=C(c1ccc(-c2cnc3c(c2)N(Cc2cc(Cl)ccc2C(F)(F)F)CCN3)cc1)N1CCCCC1`, the inhibition was less than 50% in assay [1]; less than 50% in assay [2]; 66% in [3]; less than 50% in [4]; less than 50% in [5]; less than 50% in [6]. The inhibition in assay [7], in [8] and in assay [9] was less than 50% each time.

For `CN1CCN(c2ccc(-c3cnc4c(c3)N(Cc3c(F)ccc(F)c3Cl)CCN4)cn2)CC1`, the inhibition in [1] was less than 50%; in assay [2] it was 91%; in assay [3] it was 94%; in [10], 96%; in assay [4] it was less than 50%; in assay [11] it was less than 50%. The inhibition in assay [5] was less than 50%; in assay [12], 67%; in assay [13] it was less than 50%; in assay [14], less than 50%; in assay [6] it was less than 50%; in [7], 85%. The inhibition in [15], in assay [16], in assay [8], in [17] and in assay [9] was less than 50% throughout.

For `COC1CCN(C(=O)c2ccc(-c3cnc4c(c3)N(Cc3cc(Cl)ccc3C(F)(F)F)CCN4)cc2)CC1`, the inhibition in [1] is less than 50%; in [2] it was less than 50%; in assay [3], 76.6%; in assay [4], less than 50%; in [5], less than 50%; in assay [6] it was less than 50%. Besides, the inhibition in assay [7], in assay [8] and in assay [9] was less than 50% in each case.

For the compound `O=C(O)c1ccc(-c2cnc3c(c2)N(Cc2cc(Cl)ccc2C(F)(F)F)CCN3)cc1`, the inhibition in [1], in [2], in assay [3], in assay [4], in [5] and in assay [6] was less than 50% in each case. In addition, the inhibition in assay [7], in assay [8] and in [9] was less than 50% throughout.

As for `FC(F)(F)c1ccc(Cl)cc1CN1CCNc2ncc(-c3ccnc(N4CCNCC4)c3)cc21`, the inhibition in [1] was less than 50%; in assay [2], 70%; in assay [3], 94%; in assay [10] it was less than 50%; in [4] it was less than 50%; in assay [11], less than 50%. Also, the inhibition in assay [5] was less than 50%; in assay [12] it was less than 50%; in [13] it was 76%; in [14] it was less than 50%; in assay [6], less than 50%; in assay [7], less than 50%. Besides, the inhibition in [15], in assay [16], in [8], in [17] and in [9] was less than 50% throughout.

With `CN1CCN(c2ccc(-c3cnc4c(c3)N(Cc3cc(Cl)ccc3Cl)CCN4)cn2)CC1`, the inhibition in assay [1] is less than 50%; in [2] it was less than 50%; in assay [3] it was 67%; in assay [10], less than 50%; in assay [4] it was less than 50%; in assay [11] it was less than 50%. In addition, the inhibition in assay [5], in assay [12], in assay [13], in assay [14], in [6] and in [7] was less than 50% each time. The inhibition in [15], in assay [16], in assay [8], in assay [17] and in [9] was less than 50% each time.

`O=C(c1ccc(-c2cnc3c(c2)N(Cc2cc(Cl)ccc2C(F)(F)F)CCN3)cc1)N1CCC(N2CCCC2)CC1`: the inhibition in assay [1] was less than 50%; in assay [2] it was less than 50%; in assay [3], 90.3%; in [4], less than 50%; in assay [5], less than 50%; in assay [6], less than 50%. The inhibition in [7], in [8] and in assay [9] was less than 50% each time.

Turning to `CN1CCN(c2ccc(-c3cnc4c(c3)N(Cc3cc(Cl)ccc3C(F)(F)F)CCN4)cn2)CC1`, the inhibition in assay [1] was less than 50%; in assay [2], less than 50%; in assay [3] it was 82%; in assay [10] it was less than 50%; in assay [4], less than 50%; in assay [11] it was less than 50%. The inhibition in assay [5], in assay [12], in assay [13], in assay [14], in [6] and in assay [7] was less than 50% each time. Also, the inhibition in assay [15], in assay [16], in assay [8], in assay [17] and in assay [9] was less than 50% in each case.

As to `CC(=O)N1CCN(c2cc(-c3cnc4c(c3)N(Cc3cc(Cl)ccc3C(F)(F)F)CCN4)ccn2)CC1`, the inhibition in [1] was less than 50%; in assay [2], less than 50%; in [3], 86%; in [10], less than 50%; in assay [4], less than 50%; in assay [11], less than 50%. The inhibition in [5], in [12], in [13], in assay [14], in [6] and in assay [7] was less than 50% throughout. Besides, the inhibition in [15], in [16], in assay [8], in assay [17] and in assay [9] was less than 50% each time.

Values taken from ChEMBL document CHEMBL1165965, “Synthesis and structure-activity relationships of 1,2,3,4-tetrahydropyrido[2,3-b]pyrazines as potent and selective inhibitors of the anaplastic lymphoma kinase” (Bioorg Med Chem, 2010).
